Experiments:
[1] = melting temperature; fluorescence melt of hairpins on a sequencing array, two-state fit, raised by 9.35 °C to match UV melts; conditions: sodium 0.088 M
In short: (§1)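 Folding enthalpy and melting temperature were estimated with bootstrapped two-state fits and combined across four replicates by inverse-variance weighting, with fitted temperatures raised by 9.35 °C to match UV melts. The data were Cy3 fluorescence of library hairpins, with annealed Cy3 and quencher oligos, on a sequenced MiSeq flow cell in 50 mM Na-HEPES pH 8.0, 25 mM NaCl, imaged in 2.5 °C steps up to 60 °C and normalised to pre-quench Cy3 and control constructs.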

[2] = folding enthalpy; higher = less favourable; fluorescence melt of hairpins on a sequencing array, two-state fit; conditions: sodium 0.088 M
In short: as §1

Sequence	Tm [1] [°C]	folding enthalpy [2] [kcal/mol]
GCCGGGCGAAAGCCAAGC ((..(((....)))..))	46.8	-14.5
GACTGCGAAAGCATCGTC ((((((....)))..)))	47.1	-12.2
GCAATGGGAAACCGTTGC ((((.((....)).))))	55	-43.3
GGCTGCGAAAGCAGTGCC ((((((....)))..)))	51.7	-12.1
GTCCGGCGAAAGCCTGAC (((.(((....))).)))	51.8	-20.9
GCGTCGTCGAAAGACCGC (((..(((....))))))	50.3	-19.3
GATCCAAGTTGGATC ((((((...))))))	49.1	-35.7
CGCGTCGGAAACGAGCG (((.(((....))))))	54.9	-31.7
GATCACATTGTGATC ((((((...))))))	57.9	-33.7
GTGAGTGAAAACTCAC ((((((....))))))	59.1	-37.7
GCATGAGGAAACTCACGC ((.((((....)))).))	41.3	-28
GGACATCGAAAGATTCC (((.(((....))))))	38.6	-26.4
GCGTGACGAAAGTCCGC (((.(((....))))))	65	-32.2
GCGCGCTCGAAAGAGCGC (((..(((....))))))	66.8	-6.02
GCAGGGCGAAAGCGGTGC (((..((....))..)))	52.8	-21.4
GCCGCCTCGAAAGAGGGC (((..(((....))))))	51.1	-8.74
GATCAGCCGCCTGATC ((((((....))))))	50.5	-32.5
GGAGACGAAAGTCTTCC ((((((....))).)))	50.9	-18
GGAAGGGGAAACTCTTCC (((((.(....).)))))	46.3	-39.7
GTACTAGGAAACCAGTAC (((((.(....).)))))	36	-26.9
GCGGGAACCCGC ((((....))))	67.8	-26
GACGGCGAAAGCCGCGTC ((((((....)))..)))	50.9	-8.52
GCTCTCGAAAGAGCAAGC ((((((....)))..)))	42.9	-12.2

Sequence	Tm [1] [°C]	folding enthalpy [2] [kcal/mol]
GCAAACGGAAACGTCTGC (((.(((....))).)))	44.7	-25.2
GATCTCAAGCGAGATC ((((((....))))))	50.4	-37.6
GGGTACGAAAGTAGCCCC ((((((....)))..)))	55	-14.5
GCACGGCGAAAGCCTGC (((.(((....))))))	58.7	-18.1
GCAGTCGAAAGACATGC ((((((....))).)))	51.5	-24.1
GTAGCCGAAAGGCATAC ((((((....))).)))	43.5	-11.9
GGAATGGGAAACCGTTCC ((((.((....)).))))	50.8	-39.1
GCCGTGCGAAAGCACTGC ((.((((....)))).))	61.8	-14.4
GTCGTCCGAAAGGAGGAC (((.(((....))).)))	62	-40.2
GAACTACGAAAGTATTTC (((.(((....))).)))	32.7	-13.6
GATCATCTGTATGATC ((((((....))))))	47.1	-36.2
GATCCGGTGCGGATC ((((((...))))))	57.5	-45.2
GCAACACGAAAGTGCTGC (((.(((....))).)))	54.8	-48.4
GTGGTCTCGAAAGAGCAC (((..(((....))))))	48.8	-25.9
GATCAGAACACTGATC ((((((....))))))	48.5	-32.1
GTGGTAACGAAAGTTCAC (((..(((....))))))	35.7	-10.7
GCGCGACGAAAGTCCGC (((.(((....))))))	66.8	-29
GGTCACGCGAAAGCGACC (((..(((....))))))	47.4	-14.2
GATGGCGAAAGCCACATC ((((((....)))..)))	28.8	-7.73
GCAGGTACGAAAGTATGC (((..(((....))))))	33.9	-18
GTTCGGGGAAACCCAAAC (((.(((....))).)))	36	-23.8
GAGGTAACGAAAGTTCTC (((..(((....))))))	29	-11.1
GCGAGGGGAAACCCCCAC (.(.(((....))).).)	28.6	-10.9

Sequence	Tm [1] [°C]	folding enthalpy [2] [kcal/mol]
GGGTACGGAAACGTACTC (.(((((....))))).)	51.2	-16.1
GGGACGGGAAACCGCCCC (((.(((....))).)))	57.3	-44.1
GATCGGTCAGCCGATC ((((((....))))))	59.8	-41.8
GTGTGCGAAAGCATGCAC ((((((....)))..)))	45.1	-16.1
GCTTCTCGAAAGAGTAGC (((.(((....))).)))	47.9	-31.1
GATTGGCGAAAGCCTATC (((.(((....))).)))	48.8	-19.8
GCCAAATCGAAAGATGGC (((..(((....))))))	47.4	-27.2
GCCCCAACGAAAGTTGGC (((..(((....))))))	38.7	-5.86
GTTCCGCGAAAGCGAAAC (((.(((....))).)))	53.9	-23.6
GATGACGAAAGTCTAATC ((((((....)))..)))	29.9	-12
GTCTGGGGAAACTCGGAC (((.(.(....).).)))	37.1	-28.8
GAGCTGCGAAAGCACCTC (((.(((....))).)))	39.7	-17
GTCGGTCGAAAGACTGAC (((.(((....))).)))	61.2	-38.1
GAGGGACGAAAGTCCTC (((.(((....))))))	48.9	-11.8
GGAGGGCGAAAGCCTTCC (((.(((....))).)))	61.9	-24.9
GATCCCTCGAGGGATC ((((((....))))))	62	-41.7
GTCATTGCGAAAGCAGAC (((..(((....))))))	33	-14.5
GATCGGCTGTCCGATC ((((((....))))))	56.3	-39.6
GACTGAGGAAACTCAGTC (((((((....)))))))	61.5	-34.8
GGAGTCGAAAGACGGTCC ((((((....)))..)))	39.2	-14.1
GATCTCTGCCGAGATC ((((((....))))))	51.3	-37.9
GAGTACGAAAGTATCCTC ((((((....)))..)))	25.4	-17.6
GCCGGGTCGAAAGACGGC (((..(((....))))))	54.9	-31

Sequence	Tm [1] [°C]	folding enthalpy [2] [kcal/mol]
GGTATCGGAAACGATATC (.(((((....))))).)	45.7	-24.1
GGTTCCGAAAGGAACACC ((((((....)))..)))	51.9	-8.81
GATCATTTAGATGATC ((((((....))))))	47.6	-37.4
GGCCCCGCGAAAGCGGCC (((..(((....))))))	41	-9.49
GTACCACCGAAAGGTTAC (((..(((....))))))	21.6	-11.5
GTCCCAGGAAACTGGGGC (.(((((....))))).)	57.5	-40.6
GCGCTGTCGAAAGACCGC (((..(((....))))))	52.3	-22.8
GATCGGTCCTCCGATC ((((((....))))))	59.9	-38
GTGTCCGAAAGGAATCAC ((((((....)))..)))	34.3	-17.3
GTCTTGCCGAAAGGCGAC (((..(((....))))))	38.3	-10.7
GCGGCACACCGC ((((....))))	57.5	-25.5
GCTGCGGGAAACTGCAGC (((((.(....).)))))	64.5	-40.6
GGATTCTCGAAAGAGTCC (((..(((....))))))	33.5	-22.7
GTACTCCGAAAGGATTAC (((.(((....))).)))	37.6	-29.8
GTAGCGCCGAAAGGCTAC (((..(((....))))))	36.3	-12.4
GCTGAACGAAAGTTTAGC (((.(((....))).)))	53	-31.5
GAATGCGGAAACACATTC (((((.(....).)))))	39.8	-32.6
GAGCATGAAAATGCTC ((((((....))))))	63.2	-33
GAGGTCCCGAAAGGGCTC (((..(((....))))))	37.6	-13.7
CGGCAGAAATGCCG (((((....)))))	64.9	-31.3
GCGTCAGGAAACCAACGC ((((..(....)..))))	40.3	-25.1
GCTTAGCGAAAGCAATGC ((.(.((....)).).))	31.9	-11.7
GACGGCGAAAGCCACGTC ((((((....)))..)))	49.8	-15.3

— the array DNA melting data of Ke et al. (doi:10.1101/2024.01.08.574731)
